Measurements from ChEMBL document CHEMBL3856258, “Phosphonate-based irreversible inhibitors of human γ-glutamyl transpeptidase (GGT). GGsTop is a non-toxic and highly selective inhibitor with critical electrostatic interaction with an active-site residue Lys562 for enhanced inhibitory activity” (Bioorg Med Chem, 2016).

What was measured:
Salmonella typhimurium [1] = experiment: Genotoxicity in Salmonella typhimurium TA1535 assessed as number of revertant colonies per plate at 556 ug/plate after 20 mins in presence of S9 fraction by Ames test (reference value: 13); type: toxicity, organism-based; conditions: salmonella enterica subsp. enterica serovar typhimurium
[2] = Cytotoxicity against CHL cells assessed as chromatid gap at 1650 ug/ml after 24 hrs by Giemsa-staining-based microscopic analysis; type: toxicity, cell-based, Cricetulus griseus; conditions: chinese hamster
Salmonella typhimurium [3] = experiment: Genotoxicity in Salmonella typhimurium TA1535 assessed as number of revertant colonies per plate at 1667 ug/plate after 20 mins in presence of S9 fraction by Ames test (reference value: 13); type: toxicity, organism-based; conditions: salmonella enterica subsp. enterica serovar typhimurium
[4] = Cytotoxicity against CHL cells assessed as number of cells with numerical aberrations at 3300 ug/ml preincubated for 6 hrs followed by 18 hrs incubation in fresh medium in absence of S9 fraction by Giemsa-staining-based microscopic analysis relative to control; type: toxicity, cell-based, Cricetulus griseus; conditions: chinese hamster
[5] = Cytotoxicity against CHL cells assessed as growth rate at 2.16 ug/ml preincubated for 6 hrs followed by 18 hrs incubation in fresh medium in absence of S9 fraction by MTT assay relative to control; type: toxicity, cell-based, Cricetulus griseus; conditions: chinese hamster, read-out: Activity
[6] = Cytotoxicity against CHL cells assessed as number of cells with numerical aberrations at 3300 ug/ml after 24 hrs by Giemsa staining-based microscopic analysis relative to control; type: toxicity, cell-based, Cricetulus griseus; conditions: chinese hamster
Salmonella typhimurium [7] = experiment: Genotoxicity in Salmonella typhimurium TA98 assessed as number of revertant colonies per plate at 61.7 ug/plate after 20 mins in absence of S9 fraction by Ames test (reference value: 21); type: toxicity, organism-based; conditions: salmonella enterica subsp. enterica serovar typhimurium
[8] = Cytotoxicity against CHL cells assessed as growth rate at 33.8 ug/ml preincubated for 6 hrs followed by 18 hrs incubation in fresh medium in absence of S9 fraction by MTT assay relative to control; type: toxicity, cell-based, Cricetulus griseus; conditions: chinese hamster, read-out: Activity
Salmonella typhimurium [9] = experiment: Genotoxicity in Salmonella typhimurium TA1535 assessed as number of revertant colonies per plate at 556 ug/plate after 20 mins in absence of S9 fraction by Ames test (reference value: 15); type: toxicity, organism-based; conditions: salmonella enterica subsp. enterica serovar typhimurium
Salmonella typhimurium [10] = experiment: Genotoxicity in Salmonella typhimurium TA1535 assessed as number of revertant colonies per plate at 20.6 ug/plate after 20 mins in presence of S9 fraction by Ames test (reference value: 13); type: toxicity, organism-based; conditions: salmonella enterica subsp. enterica serovar typhimurium
Escherichia coli [11] = experiment: Genotoxicity in Escherichia coli WP2uvrA assessed as number of revertant colonies per plate at 185 ug/plate after 20 mins in presence of S9 fraction by Ames test (reference value: 26); type: toxicity; conditions: s9, 20 min
Salmonella typhimurium [12] = experiment: Genotoxicity in Salmonella typhimurium TA1537 assessed as number of revertant colonies per plate at 5000 ug/plate after 20 mins in presence of S9 fraction by Ames test (reference value: 15); type: toxicity, organism-based; conditions: salmonella enterica subsp. enterica serovar typhimurium
[13] = Cytotoxicity against CHL cells assessed as growth rate at 211 ug/ml preincubated for 6 hrs followed by 18 hrs incubation in fresh medium in presence of S9 fraction by MTT assay relative to control; type: toxicity, cell-based, Cricetulus griseus; conditions: chinese hamster, read-out: Activity
[14] = Cytotoxicity against CHL cells assessed as growth rate at 528 ug/ml preincubated for 6 hrs followed by 18 hrs incubation in fresh medium in absence of S9 fraction by MTT assay relative to control; type: toxicity, cell-based, Cricetulus griseus; conditions: chinese hamster, read-out: Activity
Salmonella typhimurium [15] = experiment: Genotoxicity in Salmonella typhimurium TA1537 assessed as number of revertant colonies per plate at 556 ug/plate after 20 mins in presence of S9 fraction by Ames test (reference value: 15); type: toxicity, organism-based; conditions: salmonella enterica subsp. enterica serovar typhimurium
Salmonella typhimurium [16] = experiment: Genotoxicity in Salmonella typhimurium TA1535 assessed as number of revertant colonies per plate at 1667 ug/plate after 20 mins in absence of S9 fraction by Ames test (reference value: 15); type: toxicity, organism-based; conditions: salmonella enterica subsp. enterica serovar typhimurium
Escherichia coli [17] = experiment: Genotoxicity in Escherichia coli WP2uvrA assessed as number of revertant colonies per plate at 61.7 ug/plate after 20 mins in presence of S9 fraction by Ames test (reference value: 26); type: toxicity; conditions: s9, 20 min
Salmonella typhimurium [18] = experiment: Genotoxicity in Salmonella typhimurium TA98 assessed as number of revertant colonies per plate at 185 ug/plate after 20 mins in absence of S9 fraction by Ames test (reference value: 21); type: toxicity, organism-based; conditions: salmonella enterica subsp. enterica serovar typhimurium
Salmonella typhimurium [19] = experiment: Genotoxicity in Salmonella typhimurium TA100 assessed as number of revertant colonies per plate at 20.6 ug/plate after 20 mins in absence of S9 fraction by Ames test (reference value: 123); type: toxicity, organism-based; conditions: salmonella enterica subsp. enterica serovar typhimurium
Salmonella typhimurium [20] = experiment: Genotoxicity in Salmonella typhimurium TA100 assessed as number of revertant colonies per plate at 5000 ug/plate after 20 mins in absence of S9 fraction by Ames test (reference value: 123); type: toxicity, organism-based; conditions: salmonella enterica subsp. enterica serovar typhimurium
Salmonella typhimurium [21] = experiment: Genotoxicity in Salmonella typhimurium TA98 assessed as number of revertant colonies per plate at 556 ug/plate after 20 mins in presence of S9 fraction by Ames test (reference value: 26); type: toxicity, organism-based; conditions: salmonella enterica subsp. enterica serovar typhimurium
[22] = Cytotoxicity against CHL cells assessed as structural aberrations at 1650 ug/ml preincubated for 6 hrs followed by 18 hrs incubation in fresh medium in presence of S9 fraction by Giemsa-staining-based microscopic analysis; type: toxicity, cell-based, Cricetulus griseus; conditions: chinese hamster
[23] = Cytotoxicity against CHL cells assessed as number of cells with numerical aberrations at 825 ug/ml after 24 hrs by Giemsa staining-based microscopic analysis relative to control; type: toxicity, cell-based, Cricetulus griseus; conditions: chinese hamster
Salmonella typhimurium [24] = experiment: Genotoxicity in Salmonella typhimurium TA98 assessed as number of revertant colonies per plate at 1667 ug/plate after 20 mins in presence of S9 fraction by Ames test (reference value: 26); type: toxicity, organism-based; conditions: salmonella enterica subsp. enterica serovar typhimurium
Escherichia coli K-12 = experiment: Irreversible inhibition of Escherichia coli K-12 SH642 GGT using gamma-Glu-AMC as substrate assessed as association rate constant by […] analysis
Procedure, shortened: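 GGT was purified from the periplasmic fraction of recombinant E. coli K-12 SH642. Hydrolytic activity was followed with γ-Glu-AMC as substrate. Irreversible inactivation was expressed as kon, the second-order rate constant for the inhibitor–enzyme reaction.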

[25] = Cytotoxicity against CHL cells assessed as growth rate at 1320 ug/ml preincubated for 6 hrs followed by 18 hrs incubation in fresh medium in absence of S9 fraction by MTT assay relative to control; type: toxicity, cell-based, Cricetulus griseus; conditions: chinese hamster, read-out: Activity
Salmonella typhimurium [26] = experiment: Genotoxicity in Salmonella typhimurium TA100 assessed as number of revertant colonies per plate at 185 ug/plate after 20 mins in presence of S9 fraction by Ames test (reference value: 142); type: toxicity, organism-based; conditions: salmonella enterica subsp. enterica serovar typhimurium
[27] = Cytotoxicity against CHL cells assessed as chromatid gap at 825 ug/ml preincubated for 6 hrs followed by 18 hrs incubation in fresh medium in presence of S9 fraction by Giemsa-staining-based microscopic analysis; type: toxicity, cell-based, Cricetulus griseus; conditions: chinese hamster
[28] = Cytotoxicity against CHL cells assessed as number of cells with numerical aberrations at 1650 ug/ml preincubated for 6 hrs followed by 18 hrs incubation in fresh medium in presence of S9 fraction by Giemsa staining-based microscopic analysis relative to control; type: toxicity, cell-based, Cricetulus griseus; conditions: chinese hamster
Salmonella typhimurium [29] = experiment: Genotoxicity in Salmonella typhimurium TA100 assessed as number of revertant colonies per plate at 20.6 ug/plate after 20 mins in presence of S9 fraction by Ames test (reference value: 142); type: toxicity, organism-based; conditions: salmonella enterica subsp. enterica serovar typhimurium
[30] = Cytotoxicity against CHL cells assessed as growth rate at 3300 ug/ml preincubated for 6 hrs followed by 18 hrs incubation in fresh medium in presence of S9 fraction by MTT assay relative to control; type: toxicity, cell-based, Cricetulus griseus; conditions: chinese hamster, read-out: Activity
Salmonella typhimurium [31] = experiment: Genotoxicity in Salmonella typhimurium TA1537 assessed as number of revertant colonies per plate at 20.6 ug/plate after 20 mins in absence of S9 fraction by Ames test (reference value: 9); type: toxicity, organism-based; conditions: salmonella enterica subsp. enterica serovar typhimurium

For COP(=O)(CCC(N)C(=O)O)Oc1cccc(CC(=O)O)c1 (configuration not stated), the Activity (Salmonella typhimurium [1]) was 12, the Activity [2] was 1% and the Activity (Salmonella typhimurium [3]) was 8. The Activity [4] was 0%, the viability at 18 h, 2.16 ug/ml [5] was 103% and the Activity [6] was 0%. The Activity (Salmonella typhimurium [7]) was 23, the viability at 18 h, 33.8 ug/ml [8] was 103% and the Activity (Salmonella typhimurium [9]) was 8. The Activity (Salmonella typhimurium [10]) was 11, the Activity (Escherichia coli [11]) was 28 and the Activity (Salmonella typhimurium [12]) was 17. For the same molecule, the viability at 18 h, 211 ug/ml [13] was 98.8%, the viability at 18 h, 528 ug/ml [14] was 101% and the Activity (Salmonella typhimurium [15]) was 16. For the same molecule, the Activity (Salmonella typhimurium [16]) was 11, the Activity (Escherichia coli [17]) was 28 and the Activity (Salmonella typhimurium [18]) was 24. It also gave an Activity (Salmonella typhimurium [19]) of 120, an Activity (Salmonella typhimurium [20]) of 123 and an Activity (Salmonella typhimurium [21]) of 28. The Activity [22] was 1%, the Activity [23] was 0% and the Activity (Salmonella typhimurium [24]) was 29. The K (Escherichia coli K-12) was 150 M⁻¹ s⁻¹, the viability at 18 h, 1320 ug/ml [25] was 95.7% and the Activity (Salmonella typhimurium [26]) was 147. For the same molecule, the Activity [27] was 0%, the Activity [28] was 0% and the Activity (Salmonella typhimurium [29]) was 139. It also gave a viability at 18 h, 3300 ug/ml [30] of 96.8% and an Activity (Salmonella typhimurium [31]) of 9.
